Assay results taken from ChEMBL document CHEMBL3120060, “Synthesis, in vitro anticancer evaluation and in silico studies of novel imidazo[2,1-b]thiazole derivatives bearing pyrazole moieties” (2014).

Assays:
Assay type in all cases: functional
SF-295 = experiment: Cytotoxicity against human SF295 cells assessed as cell growth at 10 uM after 48 hrs by SRB assay; settings: SF-295, 48 h, read-out: Activity
Method in brief: (§1)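 NCI-60 single-dose screen. Cell lines grown in RPMI 1640 with 5% FBS and 2 mM L-glutamine, plated at 5000–40,000 cells/well according to doubling time, then preincubated 24 h at 37 °C in 5% CO2. Compounds dissolved in DMSO, tested at 10^-5 M for 48 h. Adherent cells fixed with cold TCA (10% final) and stained with 0.4% SRB in 1% acetic acid. Growth expressed as percent of untreated control.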

SW-620 = experiment: Cytotoxicity against human SW620 cells assessed as cell growth at 10 uM after 48 hrs by SRB assay; settings: SW-620, 48 h, read-out: Activity
Method in brief: (§2)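 NCI-60 single-dose screen at 10^-5 M. Adherent lines are grown in RPMI 1640 with 5% FBS and 2 mM L-glutamine, seeded at 5000–40,000 cells/well by doubling time, and preincubated 24 h at 37 °C in 5% CO2. Drug is added from DMSO stock diluted in medium, then 48 h. Cells are fixed in cold TCA (final 10%) for 60 min and stained with 0.4% SRB in 1% acetic acid. Growth is expressed as % of untreated control using time-zero plates.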

HCT-116 = experiment: Cytotoxicity against human HCT116 cells assessed as cell growth at 10 uM after 48 hrs by SRB assay; settings: HCT-116, 48 h, read-out: Activity; method in brief: as §1
COLO 205 = experiment: Cytotoxicity against human COLO205 cells assessed as cell growth at 10 uM after 48 hrs by SRB assay; settings: COLO 205, 48 h, read-out: Activity; method in brief: as §1
NCI-H460 = experiment: Cytotoxicity against human NCI-H460 cells assessed as cell growth at 10 uM after 48 hrs by SRB assay; settings: NCI-H460, 48 h, read-out: Activity; method in brief: as §1
NCI-H322M = experiment: Cytotoxicity against human NCI-H322M cells assessed as cell growth at 10 uM after 48 hrs by SRB assay; settings: read-out: Activity; method in brief: as §1
HOP-62 = experiment: Cytotoxicity against human HOP62 cells assessed as cell growth at 10 uM after 48 hrs by SRB assay; settings: HOP-62, 48 h, read-out: Activity; method in brief: as §1
A549 = experiment: Cytotoxicity against human A549 cells assessed as cell growth at 10 uM after 48 hrs by SRB assay; settings: A549, 48 h, read-out: Activity; method in brief: as §1
RPMI-8226 = experiment: Cytotoxicity against human RPMI8226 cells assessed as cell growth at 10 uM after 48 hrs by SRB assay; settings: RPMI-8226, 48 h, read-out: Activity; method in brief: as §1
MOLT-4 = experiment: Cytotoxicity against human MOLT4 cells assessed as cell growth at 10 uM after 48 hrs by SRB assay; settings: MOLT-4, 48 h, read-out: Activity; method in brief: as §1
K562 = experiment: Cytotoxicity against human K562 cells assessed as cell growth at 10 uM after 48 hrs by SRB assay; settings: K562, 48 h, read-out: Activity; method in brief: as §1
HL-60(TB) = experiment: Cytotoxicity against human HL-60(TB) cells assessed as cell growth at 10 uM after 48 hrs by SRB assay; settings: HL-60, 48 h, read-out: Activity
Method in brief: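 NCI-60 single-dose screen: cells grown in RPMI 1640 with 5% FBS and 2 mM L-glutamine, plated at 5000–40,000 cells/well, preincubated 24 h at 37 °C, 5% CO2. Compound dissolved in DMSO, tested at 10^-5 M for 48 h. Cells TCA-fixed, sulforhodamine B stained. Growth expressed as percent of untreated control, referenced to time-zero plates.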

MDA-MB-468 = experiment: Cytotoxicity against human MDA-MB-468 cells assessed as cell growth at 10 uM after 48 hrs by SRB assay; settings: MDA-MB-468, 48 h, read-out: Activity; method in brief: as §1
[1] = Cytotoxicity against human Hs578T cells assessed as cell growth at 10 uM after 48 hrs by SRB assay; settings: Hs-578T, read-out: Activity; method in brief: as §1
MDA-MB-231 = experiment: Cytotoxicity against human MDA-MB-231 cells assessed as cell growth at 10 uM after 48 hrs by SRB assay; settings: MDA-MB-231, 48 h, read-out: Activity; method in brief: as §1
MCF7 = experiment: Cytotoxicity against human MCF7 cells assessed as cell growth at 10 uM after 48 hrs by SRB assay; settings: MCF7, 48 h, read-out: Activity; method in brief: as §1
DU-145 = experiment: Cytotoxicity against human DU145 cells assessed as cell growth at 10 uM after 48 hrs by SRB assay; settings: DU-145, 48 h, read-out: Activity; method in brief: as §1
SN12C = experiment: Cytotoxicity against human SN12C cells assessed as cell growth at 10 uM after 48 hrs by SRB assay; settings: read-out: Activity; method in brief: as §1
RXF 393 = experiment: Cytotoxicity against human RXF393 cells assessed as cell growth at 10 uM after 48 hrs by SRB assay; settings: RXF 393, 48 h, read-out: Activity; method in brief: as §1
CAKI-1 = experiment: Cytotoxicity against human CAKI-1 cells assessed as cell growth at 10 uM after 48 hrs by SRB assay; settings: CAKI-1, 48 h, read-out: Activity; method in brief: as §1
786-0 = experiment: Cytotoxicity against human 786-0 cells assessed as cell growth at 10 uM after 48 hrs by SRB assay; settings: 786-0, 48 h, read-out: Activity; method in brief: as §1
[2] = Cytotoxicity against human OVCAR5 cells assessed as cell growth at 10 uM after 48 hrs by SRB assay; settings: OVCAR-5, 48 h, read-out: Activity; method in brief: as §1
OVCAR-3 = experiment: Cytotoxicity against human OVCAR3 cells assessed as cell growth at 10 uM after 48 hrs by SRB assay; settings: OVCAR-3, 48 h, read-out: Activity; method in brief: as §1
IGROV-1 = experiment: Cytotoxicity against human IGROV1 cells assessed as cell growth at 10 uM after 48 hrs by SRB assay; settings: IGROV-1, 48 h, read-out: Activity; method in brief: as §1
UACC-62 = experiment: Cytotoxicity against human UACC62 cells assessed as cell growth at 10 uM after 48 hrs by SRB assay; settings: UACC-62, 48 h, read-out: Activity; method in brief: as §2
[3] = Cytotoxicity against human UACC257 cells assessed as cell growth at 10 uM after 48 hrs by SRB assay; settings: UACC-257, 48 h, read-out: Activity; method in brief: as §2
SK-MEL-28 = experiment: Cytotoxicity against human SK-MEL-28 cells assessed as cell growth at 10 uM after 48 hrs by SRB assay; settings: SK-MEL-28, 48 h, read-out: Activity; method in brief: as §1
SK-MEL-2 = experiment: Cytotoxicity against human SK-MEL-2 cells assessed as cell growth at 10 uM after 48 hrs by SRB assay; settings: SK-MEL-2, 48 h, read-out: Activity; method in brief: as §1
LOX IMVI = experiment: Cytotoxicity against human LOXIMVI cells assessed as cell growth at 10 uM after 48 hrs by SRB assay; settings: read-out: Activity; method in brief: as §1
U-251 = experiment: Cytotoxicity against human U251 cells assessed as cell growth at 10 uM after 48 hrs by SRB assay; settings: U-251, 48 h, read-out: Activity; method in brief: as §2

Question: Which results are given for O=C1CN2C(c3ccc(Cl)cc3)=CSC2=N1?
Answer: growth at 10 µM (SF-295): 80%; growth at 10 µM (SW-620): 101%; growth at 10 µM (HCT-116): 97.1%; growth at 10 µM (COLO 205): 108%; growth at 10 µM (NCI-H460): 106%; growth at 10 µM (NCI-H322M): 93.8%; growth at 10 µM (HOP-62): 107%; growth at 10 µM (A549): 92.5%; growth at 10 µM (RPMI-8226): 89.2%; growth at 10 µM (MOLT-4): 79.1%; growth at 10 µM (K562): 79.7%; growth at 10 µM (HL-60(TB)): 94.2%; growth at 10 µM (MDA-MB-468): 106%; growth at 10 µM [1]: 111%; growth at 10 µM (MDA-MB-231): 102%; growth at 10 µM (MCF7): 90.9%; growth at 10 µM (DU-145): 102%; growth at 10 µM (SN12C): 94.9%; growth at 10 µM (RXF 393): 111%; growth at 10 µM (CAKI-1): 81.3%; growth at 10 µM (786-0): 94%; growth at 10 µM [2]: 97%; growth at 10 µM (OVCAR-3): 105%; growth at 10 µM (IGROV-1): 95.2%; growth at 10 µM (UACC-62): 88.7%; growth at 10 µM [3]: 96.3%; growth at 10 µM (SK-MEL-28): 95.7%; growth at 10 µM (SK-MEL-2): 98.2%; growth at 10 µM (LOX IMVI): 98.9%; growth at 10 µM (U-251): 94.3%
